Activity calls are given as the source filed them. No cut-off for these calls is given here.
Legend:
[1] = Apparent permeability from apical side to basolateral side in human Caco2 cells assessed as drug recovery at 1 uM after 60 mins by HPLC-MS analysis; assay type: ADME, cell-based; conditions: caco-2, 1 h
Summary of the method: (§1)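 Caco-2 monolayers were grown on Transwell filters, with test compound at 1 × 10^-6 M. Apical-to-basolateral flux was run at 37 °C with shaking, at pH 6.5 apical and pH 7.4 basolateral. Donor was sampled over 0–60 min and receiver at 60 min. Compound was quantified by full-scan HPLC-MS. Apparent permeability and percent recovery were derived from two determinations.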

[2] = Apparent permeability from apical side to basolateral side in human Caco2 cells at 1 uM after 60 mins by HPLC-MS analysis; assay type: ADME, cell-based; conditions: caco-2, 1 h; summary of the method: as §1
[3] = Metabolic stability in monkey liver S9 fraction assessed as parent compound remaining at 1 uM after 60 mins relative to control; assay type: ADME, tissue-based, Macaca mulatta; conditions: rhesus monkey, s9, 1 h
[4] = system: Liver; assay: Metabolic stability in dog liver S9 fraction assessed as parent compound remaining at 1 uM after 60 mins relative to control; assay type: ADME, tissue-based, Canis lupus familiaris; conditions: s9, 1 h
[5] = target: Na+/K+ ATPase alpha-1/beta-1 (Rattus norvegicus, UniProt P06685+P07340); assay: Inhibition of recombinant rat Na+/K+-ATPase alpha1/beta1 expressed in baculovirus infected insect Sf9 cell membranes using [gamma-32P]ATP as substrate preincubated for 20 mins followed by substrate addition measured after 30 mins by liquid scintillation counting
Summary of the method: (§2)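 Rat α/β1 isoforms were expressed in baculovirus-infected Sf9 cells (72 h, 27 °C), washed in 10 mM imidazole-HCl pH 7.5 with 1 mM EGTA, and homogenised. Homogenates were assayed in 120 mM NaCl, 30 mM KCl, 3 mM MgCl₂, 0.2 mM EGTA and 30 mM Tris-HCl pH 7.4. Reactions were started with 2 mM γ[³²P]-ATP (final) and run 30 min at 37 °C. Released ³²Pi was extracted as phosphomolybdate into isobutanol and scintillation counted. Activity was taken as the 1 mM ouabain-sensitive fraction. IC50 came from single-site dose–response fits.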

[6] = system: Rattus norvegicus; assay: Inhibition of rat sperm progressive motility at 5 mg/kg administered daily via oral gavage for 3 days by SYTO staining based microscopic method; assay type: functional, organism-based
Summary of the method: (§3)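 Male rats were dosed daily by oral gavage, either at 5, 10 or 20 mg/kg for 3 days, or at 5 mg/kg for 3, 6, 9 or 12 days. Animals were then sacrificed and cauda epididymal sperm collected. Total and progressive motility were measured by CASA and compared with untreated controls. Values are mean ± SEM of three experiments.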

[7] = system: Rattus norvegicus; assay: Inhibition of rat sperm movement at 20 mg/kg administered via oral gavage for 3 days by SYTO staining based microscopic method relative to control; assay type: functional; conditions: 72 h; summary of the method: as §3
[8] = system: Rattus norvegicus; assay: Inhibition of rat sperm progressive motility at 5 mg/kg administered daily via oral gavage for 6 to 12 days by SYTO staining based microscopic method relative to control; assay type: functional; summary of the method: as §3
[9] = target: Na+/K+ ATPase alpha-3/beta-1 (Rattus norvegicus, UniProt P06687+P07340); assay: Inhibition of recombinant rat Na+/K+-ATPase alpha3/beta1 expressed in baculovirus infected insect Sf9 cell membranes using [gamma-32P]ATP as substrate preincubated for 20 mins followed by substrate addition measured after 30 mins by liquid scintillation counting
Summary of the method: as §2, with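 “counted.” for “counted. Activity was taken as the 1 mM ouabain-sensitive fraction.”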

[10] = system: Liver; assay: Metabolic stability in human liver S9 fraction assessed as parent compound remaining at 1 uM after 60 mins relative to control; assay type: ADME, tissue-based; conditions: s9, 1 h
[11] = system: Liver; assay: Metabolic stability in mouse liver S9 fraction assessed as parent compound remaining at 1 uM after 60 mins relative to control; assay type: ADME, tissue-based; conditions: s9, 1 h
[12] = system: Rattus norvegicus; assay: Inhibition of rat sperm total motility at 5 mg/kg administered daily via oral gavage for 6 to 12 days by SYTO staining based microscopic method relative to control; assay type: functional; summary of the method: as §3
[13] = Apparent permeability from basolateral side to apical side in human Caco2 cells assessed as drug recovery at 1 uM after 60 mins by HPLC-MS analysis; assay type: ADME, cell-based; conditions: caco-2, 1 h
[14] = system: Rattus norvegicus; assay: Inhibition of rat sperm total motility at 5 mg/kg administered daily via oral gavage for 3 days by SYTO staining based microscopic method; assay type: functional, organism-based; summary of the method: as §3
[15] = system: Liver; assay: Metabolic stability in rat liver S9 fraction assessed as parent compound remaining at 1 uM after 60 mins relative to control; assay type: ADME, tissue-based; conditions: s9, 1 h
[16] = target: Voltage-gated inwardly rectifying potassium channel KCNH2 (Homo sapiens, UniProt Q12809); assay: Displacement of Tracer Red from human ERG expressed in cell membranes up to 60 uM by fluorescence polarization assay
Voltage-gated inwardly rectifying potassium channel KCNH2, sequence (Q12809 whole entry): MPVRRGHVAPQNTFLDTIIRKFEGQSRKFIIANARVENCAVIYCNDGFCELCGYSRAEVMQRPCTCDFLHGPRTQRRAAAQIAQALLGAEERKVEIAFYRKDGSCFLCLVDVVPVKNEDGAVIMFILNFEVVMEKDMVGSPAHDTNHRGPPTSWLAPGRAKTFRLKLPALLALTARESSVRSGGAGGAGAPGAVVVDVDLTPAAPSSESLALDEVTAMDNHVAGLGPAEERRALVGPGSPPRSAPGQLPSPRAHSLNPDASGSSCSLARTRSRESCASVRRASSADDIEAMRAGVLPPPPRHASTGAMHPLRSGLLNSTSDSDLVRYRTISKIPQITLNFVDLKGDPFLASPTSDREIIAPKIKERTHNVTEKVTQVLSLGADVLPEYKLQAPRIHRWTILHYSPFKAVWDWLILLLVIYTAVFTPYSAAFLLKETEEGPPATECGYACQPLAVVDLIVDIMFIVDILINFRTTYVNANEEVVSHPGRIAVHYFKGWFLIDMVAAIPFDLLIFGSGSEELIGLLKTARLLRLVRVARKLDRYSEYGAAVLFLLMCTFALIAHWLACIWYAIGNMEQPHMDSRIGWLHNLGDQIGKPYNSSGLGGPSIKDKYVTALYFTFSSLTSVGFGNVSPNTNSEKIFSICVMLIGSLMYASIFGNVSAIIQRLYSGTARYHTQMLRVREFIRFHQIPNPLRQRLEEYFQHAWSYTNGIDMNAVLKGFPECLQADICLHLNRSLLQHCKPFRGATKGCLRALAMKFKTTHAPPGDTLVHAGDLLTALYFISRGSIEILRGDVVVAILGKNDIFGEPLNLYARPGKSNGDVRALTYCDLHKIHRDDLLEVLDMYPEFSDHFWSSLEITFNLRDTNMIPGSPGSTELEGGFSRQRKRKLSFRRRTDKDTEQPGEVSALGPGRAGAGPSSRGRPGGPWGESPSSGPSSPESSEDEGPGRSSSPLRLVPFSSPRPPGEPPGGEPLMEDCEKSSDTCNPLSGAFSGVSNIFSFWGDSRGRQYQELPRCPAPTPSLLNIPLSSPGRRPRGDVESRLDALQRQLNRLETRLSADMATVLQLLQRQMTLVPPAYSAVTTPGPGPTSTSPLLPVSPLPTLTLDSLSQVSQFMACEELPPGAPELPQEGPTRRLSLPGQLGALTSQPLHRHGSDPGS
Summary of the method: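 Competitive fluorescence polarization displacement of a fluorescently tagged hERG ligand used membranes from cells stably expressing hERG. Compounds were tested up to 60 μM.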

[17] = Apparent permeability from basolateral side to apical side in human Caco2 cells at 1 uM after 60 mins by HPLC-MS analysis; assay type: ADME, cell-based; conditions: caco-2, 1 h
[18] = system: MCF7; assay: Antiproliferative activity against human MCF7 cells up to 100 uM after 72 hrs by AlamarBlue assay; assay type: cell-based; conditions: mcf7, 72 h

`C[C@]12C[C@@H](O)[C@H]3[C@@H](CC[C@]4(O)C[C@@H](O)C[C@@H](O)[C@]34CO)[C@@]1(O)CC[C@@H]2c1cn(Cc2ccccc2)nn1` gave a Drug recovery [1] of 94%, a Papp [2] of under 2 nm/s and a Stability [3] of 89%. The Stability [4] was 99%, the IC50 [5] was over 100 µM and the inhibition [6] was “Active”. It also gave an inhibition in vivo at 20 mg/kg [7] of 50%, an inhibition in vivo at 5 mg/kg [8] of 50% and an IC50 [9] of over 100 µM. The Stability [10] was 107%, the Stability [11] was 76% and the inhibition in vivo at 5 mg/kg [12] was 40%. For the same molecule, the Drug recovery [13] was 98%, the inhibition [14] was “Active” and the Stability [15] was 95%. For the same molecule, the “inhibition (INH)” value [16] was “Not Active”, the Papp [17] was 3 nm/s and the Activity [18] was “Non-Toxic”.

Reference: ChEMBL document CHEMBL4033781 (J Med Chem, 2018)
